# Results collected from several papers.
# Protocols differ between the studies behind these lines.
# Organism: Klebsiella pneumoniae
SMILES,read-out,method,strain,tested at,measurement,value
CCn1cc(C(=O)O)c(=O)c2cc(F)c(N3CCNCC3)cc21,microbial killing,broth dilution,ATCC43816,,MBC,2 µM
O=C1C=C(O)C(=O)c2ccccc21,microbial growth,broth dilution,ATCC700603,,IC50,123 µg/mL
CCOC(=O)C=c1[nH]c(=O)c(=Cc2cn(-c3ccccc3)nc2-c2ccccc2)s1,microbial growth,well diffusion,,100000 µg/mL,inhibition zone,14 mm
Cc1c(CN(C)C(=O)/C=C/c2cnc3c(c2)CC(CCN)C(=O)N3)oc2ccccc12.Cl (stereo not shown),microbial growth,broth dilution,BAA2472,,MIC,16 µg/mL
CNC(C)C1CCC(N)C(OC2C(N)CC(N)C(OC3OCC(C)(O)C(NC)C3O)C2O)O1 (stereo not shown),microbial growth,broth dilution,ATCC700603,,MIC,0.31 µM
Cc1ccc(-n2cc(COC3=CC(=O)c4ccccc4C3=O)nn2)cc1,microbial growth,broth dilution,ATCC700603,,IC50,220 µg/mL
O=C(N[C@H](CO)[C@H](O)c1ccc([N+](=O)[O-])cc1)C(Cl)Cl,microbial growth,broth dilution,ATCC700603,,MIC,80 µM
Cc1c(NN=C2SC(C(C#N)=Cc3ccc(Cl)cc3)=NC2=O)c(=O)n(-c2ccccc2)n1C,microbial growth,well diffusion,,100000 µg/mL,inhibition zone,16 mm
CC[C@H]1OC(=O)[C@H](C)[C@@H](O[C@H]2C[C@@](C)(OC)[C@@H](O)[C@H](C)O2)[C@H](C)[C@@H](O[C@@H]2O[C@H](C)C[C@H](N(C)C)[C@H]2O)[C@](C)(OC)C[C@@H](C)C(=O)[C@H](C)[C@@H](O)[C@]1(C)O,microbial growth,broth dilution,ATCC700603,,MIC,80 µM
Cc1ccc(C(C)C)cc1OCc1cn(-c2ccc(Cl)cc2)nn1,microbial growth,broth dilution,ATCC700603,,IC50,206 µg/mL
Cc1ccc(-c2nn(-c3ccccc3)cc2C=C(C#N)C2=NC(=O)CS2)cc1,microbial growth,well diffusion,,100000 µg/mL,inhibition zone,21 mm
C[C@H]1[C@H](NC(=O)/C(=N\OC(C)(C)C(=O)O)c2csc(N)n2)C(=O)N1S(=O)(=O)O,microbial growth,broth dilution,ATCC700603,,MIC,0.63 µM
Cc1c(NN=C2SC(C(C#N)=Cc3ccccc3)=NC2=O)c(=O)n(-c2ccccc2)n1C,microbial growth,well diffusion,,100000 µg/mL,inhibition zone,14 mm
Cc1ccc(C(C)C)cc1OCc1cn(-c2ccc(C(=O)O)cc2)nn1,microbial growth,broth dilution,ATCC700603,,IC50,261 µg/mL
N#CC(=Cc1ccccc1O)C1=NC(=O)C(=Cc2cn(-c3ccccc3)nc2-c2ccccc2)S1,microbial growth,well diffusion,,100000 µg/mL,inhibition zone,26 mm
Cc1ccc(C(C)C)cc1OCc1cn(-c2ccc([N+](=O)[O-])cc2)nn1,microbial growth,broth dilution,ATCC700603,,IC50,122 µg/mL
